Active and inactive are the calls of the source. The calls are words filed in the database; no cut-off is given here.

For data set [1], the target named is Human immunodeficiency virus type 1 reverse transcriptase (Human immunodeficiency virus 1, UniProt Q72547). In words: Inhibition of HIV1 wild type RT using poly(rA)/oligo(dT)15 homopolymer template after 1 hrs by ELISA. In a few lines:
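Wild-type HIV-1 RT was run on a poly(rA)/oligo(dT)₁₅ template, with oligo(dT) immobilized on plates and biotin-dUTP incorporated, 1 h at 37 °C. After Tris-HCl pH 7.5 washes, incorporated biotin was detected colorimetrically by streptavidin–alkaline phosphatase with PNPP (1 mg/mL, pH 9.5), 30 min at 37 °C, stopped with 0.5 M NaOH.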
In general terms: ELISA stands for enzyme-linked immunosorbent assay.

Data set [2] concerns Human immunodeficiency virus 2. In words: Antiviral activity against Human immunodeficiency virus 2 ROD infected in human MT4 cells assessed as inhibition of viral replication. In kind it is functional, organism-based. The note with it: ISOLATE ROD. In a few lines: (§1)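 MT-4 cells, spun 5 min at 1000 rpm, were resuspended at 6 × 10⁵ cells/mL and infected with HIV-1 IIIB or HIV-2 ROD. Compounds were added at the start in serial fivefold dilutions, in triplicate wells. Viability was read by MTT reduction at 540 and 690 nm five days post-infection. EC₅₀ is the concentration giving 50% protection from viral cytopathic effect, using the median OD of three wells.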

Data set [3] in a line: Selectivity index, ratio of CC50 for human MT4 cells to EC50 for wild type Human immunodeficieny virus 1 3B infected in human MT4 cells. In kind it is toxicity, cell-based. The note with it: read-out: Ratio CC50/EC50. In a few lines: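 SI is CC₅₀ in mock-infected MT-4 cells divided by EC₅₀ against HIV-1 IIIB, both from 5-day MTT assays in triplicate wells.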
In data set [4] the test system is Human immunodeficiency virus 2. In words: Antiviral activity against wild type Human immunodeficiency virus 2 ROD infected in human MT4 cells assessed as protection against virus-induced cytotoxicity after 5 days by MTT assay. It counts as functional, organism-based. Particulars: Human immunodeficiency virus 2, ISOLATE ROD, MT4, 120 h. In a few lines: as §1
For orientation: Tetrazolium assays rely on reduction of a dye to a coloured formazan, in cell work by metabolically active cells.

A short description of data set [5]: Cytotoxic activity against human MT4 cells assessed as viability of mock-infected cells after 5 days by MTT assay. In kind it is cell-based. An outline of the steps: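 Mock-infected, exponentially growing MT-4 cells (6 × 10⁵ cells/mL) were exposed to serial fivefold compound dilutions in triplicate wells. After 5 days, viability was read by MTT formazan absorbance at 540 and 690 nm. CC₅₀ is the concentration that lowered OD540 of the mock-infected control by 50%, using the median OD of three wells.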

Data set [6] deals with Human immunodeficiency virus 1. The data set can be described thus: Antiviral activity against wild type Human immunodeficiency virus 1 3B infected in human MT4 cells assessed as protection against virus-induced cytotoxicity after 5 days by MTT assay. In kind it is functional, organism-based. The note with it: MT4, 120 h. An outline of the steps:
as §1

For orientation: IC50 means the point on the concentration scale where inhibition reaches its midpoint. Read a low IC50 as inhibition by little substance. One may read the EC50 as the concentration at which the effect is half-maximal. Broadly, the CC50 is the concentration giving 50% cytotoxicity. In turn, `CCc1c(CN2CCCc3ccccc32)nc(SCC(=O)c2ccccc2)[nH]c1=O` showed an IC50 in data set [1] of 30.7 µM. Moreover, the inhibition result in data set [2] was “inactive”. In addition, in data set [3], the selectivity ratio was 1220. Moreover, the EC50 is above 298 µM in data set [4] and 0.24 µM in data set [6]. Also, the CC50 at 120 h in data set [5] is 298 µM.
For the molecule `CCc1c(CN2CCCc3ccccc32)nc(SCc2ccccc2)[nH]c1=O`, the inhibition entry in data set [2] is “inactive”. For the same molecule, in data set [3], the selectivity ratio was below 1. The EC50 in data set [4] and in data set [6] was above 4.8 µM each time. Also, the CC50 at 120 h in data set [5] worked out at 4.8 µM.
On to `CCc1c(CN2CCCc3ccccc32)nc(SCC(=O)c2ccc(Cl)cc2)[nH]c1=O`, for which the inhibition entry in data set [2] is “inactive”. Further, the selectivity ratio in data set [3] turned out to be 249. Moreover, the EC50 in data set [4] was above 275 µM; in data set [6], 1.01 µM. Moreover, the CC50 at 120 h in data set [5] was found to be 275 µM.
Turning to `CCc1c(CN2CCCc3ccccc32)nc(SCc2ccc(C)cc2)[nH]c1=O`, in data set [2], the inhibition result is “inactive”. In addition, the selectivity ratio in data set [3] is below 29. For the same molecule, the figures for the EC50 in data set [4] and in data set [6] were above 160 µM and at least 5.42 µM, respectively. Also, in data set [5], the cytotoxic concentration (CC50) at 120 h was 160 µM.
On to `COc1ccc(C(=O)CSc2nc(CN3CCCc4ccccc43)c(C)c(=O)[nH]2)cc1`, for which the inhibition entry in data set [2] was “inactive”. Also, in data set [3], the selectivity ratio came out at 144. Further, the EC50 in data set [4] was above 60.7 µM; in data set [6], 0.42 µM. Further, in data set [5], the half-maximal cytotoxic concentration (CC50) at 120 h worked out at 60.7 µM.
On to `CCc1c(CN2CCCc3ccccc32)nc(SCC(=O)c2ccc([N+](=O)[O-])cc2)[nH]c1=O`, for which the inhibition result in data set [2] is “inactive”. Also, the selectivity ratio in data set [3] was 56. Further, the EC50 in data set [4] is above 111 µM; in data set [6] it was 1.98 µM. Moreover, the CC50 at 120 h in data set [5] came to 111 µM.
Regarding `COc1ccc(C(=O)CSc2nc(CN3CCCc4ccccc43)cc(=O)[nH]2)cc1`, the inhibition result in data set [2] is “inactive”. Further, the selectivity ratio in data set [3] is 7. For the same molecule, the values for the EC50 in data set [4] and in data set [6] were above 160 µM and 24 µM, respectively. Moreover, in data set [5], the CC50 at 120 h turned out to be 160 µM.
The like results for `Cc1c(CN2CCCc3ccccc32)nc(SCc2ccccc2)[nH]c1=O` were, in that order, “inactive”, below 1, above 6.69 µM, above 6.69 µM and 6.69 µM.
For `O=C(CSc1nc(CN2CCCc3ccccc32)cc(=O)[nH]1)c1ccc(Cl)cc1` the same measures were “inactive”, below 1, above 75.6 µM, above 75.6 µM and 75.6 µM.
For `Cc1ccc(CSc2nc(CN3CCCc4ccccc43)cc(=O)[nH]2)cc1` the same measures were “inactive”, below 1, above 64.3 µM, above 64.3 µM and 64.3 µM.
On to `O=c1cc(CN2CCCc3ccccc32)nc(SCc2ccccc2)[nH]1`, for which, in data set [2], the inhibition result is “inactive”. Besides, the selectivity ratio in data set [3] was at most 3. Besides, the EC50 in data set [4] was above 94.2 µM; in data set [6], at least 32.2 µM. Also, the CC50 at 120 h in data set [5] is 94.2 µM.
For `Cc1c(CN2CCCc3ccccc32)nc(SCc2ccc(Cl)cc2)[nH]c1=O` the same measures were “inactive”, at most 29, above 65.5 µM, at least 2.25 µM and 65.5 µM.
